“And” between values parts separate entries of the source, which are not always exact repeats. Identical values can stand only once. Counter-ions that a name gives are not always drawn. The source made the active and inactive calls. No cut-off for these calls is given here.
Legend:
[1] = molecular target: T1, DNA-3-methyladenine glycosylase (Homo sapiens, UniProt P29372); assay: Inhibition of human purified MPG pre-incubated with compound for 10 mins followed by addition of 1,N6 ethenoadenine containing 32P-labeled duplex oligonucleotide substrates at 20 uM by gel-based excision activity assay
Procedure, shortened: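 Purified hMPG (2.3 nM) pre-incubated 10 min at room temperature with 20 µM compound. Then 7 nM εA ³²P-duplex added, 10 min at 37°C, in 25 mM HEPES pH 7.9, 150 mM NaCl, BSA, DTT, 10% glycerol. Stopped 65°C, AP sites cut with 15 nM APE1/5 mM MgCl₂. Denaturing 20% PAGE, band densitometry.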

[2] = molecular target: T1, DNA-3-methyladenine glycosylase; assay: Inhibition of human purified MPG pre-incubated with compound for 10 mins followed by addition of 1,N6 ethenoadenine containing 32P-labeled duplex oligonucleotide substrates by gel-based excision activity assay
Procedure, shortened: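 Purified hMPG (2.3 nM) pre-incubated 10 min at room temperature with a range of compound concentrations. Then 7 nM εA ³²P-duplex substrate, 10 min at 37°C, in HEPES pH 7.9 buffer with 150 mM NaCl. Heat stop, APE1 cleavage of AP sites. Products resolved on 7 M urea/20% PAGE and bands quantified; IC50 from the concentration series.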

[3] = Binding affinity to ethenoadenine containing 5'-TCGAGGATCCTGAGCTCGAGTCGACGXTCGCGAATTCTGCGGATCCAAGC-3' duplex oligonucleotide DNA (unknown origin) at 15 uM by SPR assay
Procedure, shortened: (§1)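 Biotinylated 50-mer oligonucleotide, undamaged or εA-containing, immobilized on streptavidin-coated C1 chip (Biacore T100). Compound injected at 15 µM in 10 mM HEPES-KOH pH 7.6, 90 mM KCl, 0.05% surfactant P20 at 7°C; background-subtracted RU recorded over repeated 60 s injections.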

[4] = Binding affinity to 5'-TCGAGGATCCTGAGCTCGAGTCGACGXTCGCGAATTCTGCGGATCCAAGC-3' duplex oligonucleotide DNA (unknown origin) at 15 uM by SPR assay; procedure, shortened: as §1
[5] = molecular target: T1, DNA-3-methyladenine glycosylase; assay: Inhibition of human purified MPG binding to immobilized ethenoadenine containing 5'-TCGAGGATCCTGAGCTCGAGTCGACGXTCGCGAATTCTGCGGATCCAAGC-3' duplex oligonucleotide at 5 to 40 uM by SPR assay
Procedure, shortened: (§2)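 εA-containing 50-mer biotinylated and immobilised on a streptavidin C1 chip. 30 nM hMPG pre-mixed with compound (0, 5, 10, 20, 40 µM) and injected twice for 60 s each. Buffer: 10 mM HEPES-KOH pH 7.6, 90 mM KCl, 0.05% P20, 7°C. Inhibition taken as percent decrease in background-subtracted RU versus DMSO.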

[6] = molecular target: T1, DNA-3-methyladenine glycosylase; assay: Inhibition of human purified MPG binding to immobilized ethenoadenine containing 5'-TCGAGGATCCTGAGCTCGAGTCGACGXTCGCGAATTCTGCGGATCCAAGC-3' duplex oligonucleotide at 40 uM by SPR assay; procedure, shortened: as §2
[7] = molecular target: DNA repair nuclease/redox regulator APEX1 (Homo sapiens) (UniProt P27695); assay: Inhibition of APE1 (unknown origin) pre-incubated with compound for 10 mins followed by addition of […] at 20 to 40 uM by gel-based excision activity assay
[8] = molecular target: N-glycosylase/DNA lyase (Homo sapiens) (UniProt O15527); assay: Inhibition of OGG1 (unknown origin) pre-incubated with compound for 10 mins followed by addition of […] containing 32P-labeled duplex oligonucleotide substrates at 20 to 40 uM by gel-based excision activity assay
Procedure, shortened: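 Purified OGG1 pre-incubated with compound (0, 20, 40 µM) 10 min at room temperature. Products resolved on denaturing 20% polyacrylamide/7M urea gels; band intensities quantified.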

[9] = molecular target: T1, DNA-3-methyladenine glycosylase; assay: Inhibition of MPG in human A549 cell extracts at 50 to 300 uM using 1,N6 ethenoadenine containing 32P-labeled duplex oligonucleotide substrates by gel-based excision activity assay
Procedure, shortened: (§3)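 Whole-cell extract (5 µg; A549 or HeLa, made with M-PER) pre-incubated with compound at 0, 50, 100, 200 and 300 µM for 10 min at room temperature. Then 3 nM εA ³²P-duplex substrate added; buffer and workup as for purified enzyme. Product bands on denaturing urea gel quantified as percent product formation, normalised to untreated samples.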

[10] = molecular target: T1, DNA-3-methyladenine glycosylase; assay: Inhibition of MPG in human HeLa cell extracts at 50 to 300 uM using 1,N6 ethenoadenine containing 32P-labeled duplex oligonucleotide substrates by gel-based excision activity assay; procedure, shortened: as §3
[11] = molecular target: T1, DNA-3-methyladenine glycosylase; assay: Inhibition of MPG in human A549 cells assessed as reduction in DNA repair at 200 and 300 uM using ethenoadenine-containing M13mp18 plasmids by plasmid based in-cell repair assay
Procedure, shortened: (§4)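 Lesion plasmid built in vitro: M13mp18 with εA at the EcoRI site; cells in DMEM/10% FBS, compound at 0, 200 or 300 µM. Plasmid transfected into cells, then recovered after harvest. EcoRI digest tests the lesion site and SacI the internal control site. Repair scored by plaque formation.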

[12] = molecular target: N-glycosylase/DNA lyase (Homo sapiens) (UniProt O15527); assay: Inhibition of OGG1 in human A549 cells assessed as reduction in DNA repair at 200 and 300 uM using 8-oxodG-containing M13mp18 plasmids by plasmid based in-cell repair assay
Procedure, shortened: (§5)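 A549 or HeLa cells (DMEM, 10% FBS) treated with compound (0, 200, 300 µM) and transfected with in vitro–built 8-oxo-dG-containing M13mp18 plasmid (lesion at EcoRI site). Plasmids recovered, digested with EcoRI (lesion site) and SacI (internal control), and used for plaque formation to calculate repair.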

[13] = molecular target: T1, DNA-3-methyladenine glycosylase; assay: Inhibition of MPG in human HeLa cells assessed as reduction in DNA repair at 200 and 300 uM using ethenoadenine-containing M13mp18 plasmids by plasmid based in-cell repair assay; procedure, shortened: as §4
[14] = molecular target: N-glycosylase/DNA lyase (Homo sapiens) (UniProt O15527); assay: Inhibition of OGG1 in human HeLa cells assessed as reduction in DNA repair at 200 and 300 uM using 8-oxodG-containing M13mp18 plasmids by plasmid based in-cell repair assay; procedure, shortened: as §5
[15] = molecular target: T1, DNA-3-methyladenine glycosylase; assay: Inhibition of MPG in human HeLa cells assessed as reduction in DNA repair at 300 uM using ethenoadenine-containing M13mp18 plasmids by plasmid based in-cell repair assay; procedure, shortened: as §4
[16] = molecular target: T1, DNA-3-methyladenine glycosylase; assay: Inhibition of MPG in human A549 cells assessed as reduction in DNA repair at 300 uM using ethenoadenine-containing M13mp18 plasmids by plasmid based in-cell repair assay; procedure, shortened: as §4
A549 = assay: Toxicity against human A549 cells assessed as reduction in cell viability at 0.2 to 1.4 mM after 72 hrs by MTT assay; format: cell-based; details: a549, 72 h, 1400 µM
Procedure, shortened: (§6)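 A549 or HeLa cells seeded at 2000 per well, treated next day for 72 h in triplicate with compound (0–2 mM). Then MTT 0.5 mg/mL for 4 h at 37°C, DMSO solubilization. Absorbance read at 570 nm minus 650 nm background; percent survival relative to untreated wells.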

HeLa = assay: Toxicity against human HeLa cells assessed as reduction in cell viability at 0.2 to 1.4 mM after 72 hrs by MTT assay; format: cell-based; details: 1400 µM; procedure, shortened: as §6

T1 sequence (P29372 whole entry): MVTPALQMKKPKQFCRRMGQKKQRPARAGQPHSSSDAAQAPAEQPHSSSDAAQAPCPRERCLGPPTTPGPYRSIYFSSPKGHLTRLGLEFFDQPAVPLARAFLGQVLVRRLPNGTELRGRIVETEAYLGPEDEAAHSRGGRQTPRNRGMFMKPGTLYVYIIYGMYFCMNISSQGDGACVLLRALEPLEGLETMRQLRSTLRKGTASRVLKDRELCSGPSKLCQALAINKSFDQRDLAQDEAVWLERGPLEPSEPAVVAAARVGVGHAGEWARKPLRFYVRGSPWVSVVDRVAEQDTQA
Sequence of N-glycosylase/DNA lyase (Homo sapiens) (O15527 whole entry): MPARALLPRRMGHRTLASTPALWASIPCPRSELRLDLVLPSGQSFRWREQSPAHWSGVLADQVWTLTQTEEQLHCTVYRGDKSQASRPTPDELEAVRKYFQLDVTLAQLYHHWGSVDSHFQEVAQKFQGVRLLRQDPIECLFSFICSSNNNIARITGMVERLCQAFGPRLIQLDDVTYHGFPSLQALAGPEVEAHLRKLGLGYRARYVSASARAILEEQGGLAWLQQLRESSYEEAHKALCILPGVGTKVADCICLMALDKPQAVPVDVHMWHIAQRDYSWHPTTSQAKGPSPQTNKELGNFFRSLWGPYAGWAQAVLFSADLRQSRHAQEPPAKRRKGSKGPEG
Sequence of DNA repair nuclease/redox regulator APEX1 (Homo sapiens) (P27695 whole entry): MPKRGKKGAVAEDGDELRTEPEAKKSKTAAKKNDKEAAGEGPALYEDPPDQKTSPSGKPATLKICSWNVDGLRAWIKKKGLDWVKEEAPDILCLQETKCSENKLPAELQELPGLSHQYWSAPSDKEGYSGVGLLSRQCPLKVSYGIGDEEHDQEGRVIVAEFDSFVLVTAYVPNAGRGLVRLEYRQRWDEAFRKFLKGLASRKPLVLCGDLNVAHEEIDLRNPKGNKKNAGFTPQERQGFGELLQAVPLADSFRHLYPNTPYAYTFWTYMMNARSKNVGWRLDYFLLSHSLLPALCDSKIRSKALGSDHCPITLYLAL

Compound `O=c1c(O)c(-c2cc(O)c(O)c(O)c2)oc2cc(O)cc(O)c12` has an inhibition [1] of 36%.

In the case of `O=C1c2c(O)ccc(O)c2C(=O)c2c(NCCNCCO)ccc(NCCNCCO)c21` [MITOXANTRONE HYDROCHLORIDE], the IC50 [2] is reported as 2.5 µM and the Activity [3] is reported as “Active”.

In the case of `O.O=c1c(O)c(-c2ccc(O)cc2O)oc2cc(O)cc(O)c12`, the IC50 [2] is reported as 2.6 µM, the Activity [3] is reported as “inactive” and the Activity [4] is reported as “inactive”. The IC50 [5] was 12 µM, the inhibition [6] was “Active” and the inhibition [7] was “inactive”. For the same compound, the inhibition [8] was “inactive”, the inhibition [1] was 81% and the inhibition [9] was “Dose-dependent effect”. For the same compound, the inhibition [10] was “Dose-dependent effect”, the inhibition [11] was “Dose-dependent effect” and the inhibition [12] was “inactive”. For the same compound, the inhibition [13] was “Dose-dependent effect”, the inhibition [14] was “inactive” and the inhibition [15] was 50%. The inhibition [16] was 50%, the Activity (A549) was “Non-toxic” and the Activity (HeLa) was “Non-toxic”.

`O=C(O)/C=C/c1ccc(O)c(O)c1` gave an inhibition [1] of 0%.

Work on `O=C(O)C1=CC(=C(c2ccc(O)c(C(=O)O)c2)c2ccc(O)c(C(=O)O)c2)C=CC1=O` [AURINTRICARBOXYLIC ACID] yielded an IC50 [2] of 0.2 µM.

In the case of `O=c1c(O)c(-c2ccc(O)c(O)c2)oc2cc(O)cc(O)c12`, the inhibition [1] is reported as 38% and 44%, the inhibition [9] is reported as “inactive” and the inhibition [10] is reported as “inactive”.

In the case of `Cc1cc2c(C(C)C)c(O)c(O)c(C=O)c2c(O)c1-c1c(C)cc2c(C(C)C)c(O)c(O)c(C=O)c2c1O` [GOSSYPOL], the IC50 [2] is reported as 3 µM and the Activity [3] is reported as “Active”.

For `O=c1c(O)c(-c2ccc(O)cc2)oc2cc(O)cc(O)c12`, the inhibition [1] was 25%.

For `O=C/C=C/c1ccccc1`, the inhibition [1] was 0%.
